Measurements from ChEMBL document CHEMBL6074625, “Thiazolidine-2,4-dione hybrids as dual alpha-amylase and alpha-glucosidase inhibitors: design, synthesis, in vitro and in vivo anti-diabetic evaluation” (RSC Med Chem, 2024).

Key:
PANC-1 [1] = assay: Antioxidant activity in human PANC-1 cells assessed as decrease in high glucose induced ROS production by measuring minimum fractional index at 5 uM incubated for 24 hrs by DCFDA-staining based flow cytometry analysis; format: functional
Summary of the method: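 PANC-1 cells (1 × 10⁵/well) grown 24 h at 37 °C, 5% CO₂, then pre-treated 1 h with 5 μM compound. Exposed to glucose (stated 10 μM) for 23 h. Stained with 10 μM DCFH-DA for 30 min at 37 °C, rinsed, and ROS read by flow cytometry as DCFDA/FITC mean fluorescence intensity.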

PANC-1 [2] = assay: (§1) Anti-diabetic activity against high glucose induced human PANC-1 cells assessed as decrease in glucose induced alpha-glucosidase expression by measuring by measuring minimum fractional index at 5 uM incubated for 23 hrs and measured after 24 hrs by flow cytometric analysis (reference value: 4361 +/- 257.83); format: functional
PANC-1 [3] = assay: as §1, with “alpha-amylase” for “alpha-glucosidase”, “2887” for “4361”, “95.87)” for “257.83)”; format: functional
[4] = Inhibition of porcine pancreatic alpha-amylase using starch as substrate preincubated for 10 min followed by substrate addition and measured after 20 min by absorbance based analysis; design: species or system Sus scrofa
Summary of the method: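 Porcine α-amylase (1 U mL⁻¹) pre-incubated with compound 10 min at 25 °C in phosphate buffer pH 6.8. 1% starch added, then 15 min at 37.5 ± 2 °C. Quenched with DNS reagent, heated 70 °C 20 min, diluted with buffer, A540 read, in triplicate. Final concentrations 100–1 μM from DMSO dilutions; IC50 from a linear fit of % inhibition at y = 50.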

PANC-1 [5] = assay: Cytotoxicity against human PANC-1 cells assessed as inhibition of cell viability at upto 100 uM incubated for 24 hrs by MTT assay; format: toxicity, cell-based; settings: panc-1, 24 h
Summary of the method: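 PANC-1 cells seeded at 9 × 10³ per well, triplicate, 24 h at 37 °C, 5% CO₂. Treated with 5, 10, 20, 40, 60, 80 and 100 μM for another day. MTT (5 mg mL⁻¹ stock) 3 h at 37 °C, plates centrifuged, formazan dissolved in DMSO 30 min dark, A570. Viability compared by one-way ANOVA with Tukey test.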

[6] = target: alpha-glucosidase (Saccharomyces cerevisiae); assay: Inhibition of Saccharomyces cerevisiae alpha-glucosidase using 4-nitrophenyl-alpha-D-glucopyranoside as substrate incubated with compound for 15 to 20 min by absorbance based analysis
Rattus norvegicus [7] = assay: Antioxidant activity in fasted STZ-induced diabetic Wistar rat model assessed as increase in high glucose induced ROS production in pancreas by measuring minimum fractional index at 10 mg/kg, po administration for 21 days; format: functional; settings: time 21 day
Summary of the method: (§2)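 Rat pancreas mashed through a 70 μm strainer in FACS buffer. Processed by centrifugation (300 × g and 800 × g, 21 °C), 42% Percoll and 5 min RBC lysis. Cells washed, stained with DCFH-DA, and ROS read on a flow cytometer.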

Rattus norvegicus [8] = assay: Antioxidant activity in fasted STZ-induced diabetic Wistar rat model assessed as decrease in high glucose induced ROS production in pancreas by measuring minimum fractional index at 10 mg/kg, po administration for 21 days in presence of pioglitazone days and measured on day 35; format: functional; settings: time 21 day; summary of the method: as §2
Rattus norvegicus [9] = species on record: Rattus norvegicus; assay: (§3) Anti-diabetic activity in high glucose induced alpha-amylase expression in fasted STZ-induced diabetic Wistar rat model assessed as alpha- glucosidase level in pancreas by measuring minimum fractional index in presence of pioglitazone incubated for 23 hrs and measured after 24 hrs by flow cytometric analysis (reference value: 3063 +/- 149.2); format: functional
Rattus norvegicus [10] = species on record: Rattus norvegicus; assay: as §3, with “alpha-amylase” for “alpha- glucosidase”, “2590 + 199.74)” for “3063 +/- 149.2)”; format: functional
[11] = Toxicity against STZ-induced diabetic Wistar rat model assessed as body weight loss at 10 mg/kg, po measured on day 14; format: organism-based; settings: in vivo, 336 h, time 14 day
Summary of the method: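 STZ given on day 1; oral treatment started day 14, with vehicle 0.5% CMC in controls. Six groups: normal, vehicle, STZ, STZ + two test compounds, STZ + pioglitazone. Blood glucose (tail puncture, glucometer) and body weight recorded on days 1, 4, 14 and 35. One-way ANOVA.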

[12] = Toxicity against STZ-induced diabetic Wistar rat model assessed as body weight loss in presence of pioglitazone at 10 mg/kg, po measured on day 14; format: organism-based; settings: in vivo

`C[C@H]1O[C@H](O[C@H]2[C@H](O)[C@@H](O)[C@@H](O[C@H]3[C@H](O)[C@@H](O)C(O)O[C@@H]3CO)O[C@@H]2CO)[C@H](O)[C@@H](O)[C@@H]1N[C@H]1C=C(CO)[C@@H](O)[C@H](O)[C@H]1O` (some centres undefined) [ACARBOSE] gave an Activity_index (PANC-1 [1]) of 149, an Activity index (PANC-1 [2]) of 170 and an Activity index (PANC-1 [3]) of 114.

With `CCOc1cc(/C=C2\SC(=O)N(Cc3cccc([N+](=O)[O-])c3)C2=O)ccc1OCc1ccccc1` the IC50 [4] was 55.6 µM, the Activity (PANC-1 [5]) was “Non-toxic” and the Activity_index (PANC-1 [1]) was 898. It also gave an IC50 [6] of 31.2 µM.

For `CCOc1cc(/C=C2\SC(=O)N(Cc3cccc([N+](=O)[O-])c3)C2=O)ccc1OCc1ccc(F)cc1`, the IC50 [4] was 60.1 µM, the Activity (PANC-1 [5]) was “Non-toxic” and the Activity_index (PANC-1 [1]) was 2438. For the same compound, the IC50 [6] was 46.51 µM.

With `CCOc1cc(/C=C2\SC(=O)N(Cc3cccc([N+](=O)[O-])c3)C2=O)ccc1OCc1ccc(C)cc1` the IC50 [4] was 54.2 µM, the Activity (PANC-1 [5]) was “Non-toxic” and the Activity_index (PANC-1 [1]) was 230. It also gave an IC50 [6] of 20.31 µM.

`CN(N=O)C(=O)N[C@@H]1[C@@H](O)[C@H](O)[C@@H](CO)O[C@@H]1O` [STREPTOZOSIN] showed an Activity_index (Rattus norvegicus [7]) of 3762, an Activity_index (Rattus norvegicus [8]) of 221 and an Activity_index (Rattus norvegicus [9]) of 720. For the same compound, the Activity_index (Rattus norvegicus [10]) was 230, the Activity [11] was “Toxic” and the Activity [12] was “Toxic”.

For `CCOc1cc(/C=C2\SC(=O)N(Cc3cccc([N+](=O)[O-])c3)C2=O)ccc1OCc1ccc([N+](=O)[O-])cc1`, the IC50 [4] was 93.5 µM, the Activity (PANC-1 [5]) was “Non-toxic” and the Activity_index (PANC-1 [1]) was 676. The IC50 [6] was 38.33 µM.

In the case of `O=C1/C(=C2/SC(=O)N(Cc3cccc([N+](=O)[O-])c3)C2=O)Nc2ccc(Cl)cc21`, the IC50 [4] is reported as 50.8 µM, the Activity (PANC-1 [5]) is reported as “Non-toxic” and the Activity_index (PANC-1 [1]) is reported as 3063. The IC50 [6] was 53.18 µM.

For `O=C1/C(=C2/SC(=O)N(Cc3cccc([N+](=O)[O-])c3)C2=O)Nc2ccccc21`, the IC50 [4] was 44 µM, the Activity (PANC-1 [5]) was “Non-toxic” and the Activity_index (PANC-1 [1]) was 3041. It also gave an IC50 [6] of 58.44 µM.

In the case of `CCOc1cc(/C=C2\SC(=O)N(Cc3cccc([N+](=O)[O-])c3)C2=O)ccc1OS(=O)(=O)c1ccc(C)cc1`, the IC50 [4] is reported as 48.7 µM, the Activity (PANC-1 [5]) is reported as “Non-toxic” and the Activity_index (PANC-1 [1]) is reported as 957. For the same compound, the IC50 [6] was 42.24 µM.

With `CCOc1cc(/C=C2\SC(=O)N(Cc3cccc([N+](=O)[O-])c3)C2=O)ccc1OCc1cccc([N+](=O)[O-])c1` the IC50 [4] was 64.8 µM, the Activity (PANC-1 [5]) was “Non-toxic” and the Activity_index (PANC-1 [1]) was 4225. It also gave an IC50 [6] of 99.1 µM.

In the case of `O=C1/C(=C2/SC(=O)N(Cc3cccc([N+](=O)[O-])c3)C2=O)Nc2ccc(Br)cc21`, the IC50 [4] is reported as 61 µM, the Activity (PANC-1 [5]) is reported as “Non-toxic” and the Activity_index (PANC-1 [1]) is reported as 2982. The IC50 [6] was 68.76 µM.

With `CCOc1cc(/C=C2\SC(=O)N(Cc3cccc([N+](=O)[O-])c3)C2=O)ccc1OCc1ccc(Cl)cc1` the IC50 [4] was 126 µM, the Activity (PANC-1 [5]) was “Non-toxic” and the Activity_index (PANC-1 [1]) was 4225. The IC50 [6] was 96.15 µM.
